The subject of assay [1] is Mus musculus. The experiment in a line: Antinociceptive activity in Albino mouse assessed as inhibition of acetic acid-induced abdominal constriction at 100 umol/kg, po treated 1 hr before acetic acid challenge relative to control. The note with it: Abdomen. Type of assay: functional. In outline: (§1)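 Albino mice of both sexes (18–23 g), dosed orally as a suspension in 5% arabic gum in saline. Acetic acid given ip 1 h later. Constrictions counted for 20 min, starting 10 min after injection. Expressed as % inhibition versus vehicle controls. Dose–response over 0.3–100 µmol/kg. Mean ± SEM of n animals; one-way ANOVA, Dunnett, P<0.01.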

For a further assay, the species on record is Oryctolagus cuniculus. Briefly: Inhibition of arachidonic acid-induced rabbit platelet aggregation by turbidimetric method. Type of assay: functional. The gist of the method:
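Rabbits (2.5–3.0 kg) bled from the central ear artery into 3.8% trisodium citrate (9:1). PRP was spun at 1800 rpm and PPP at 3600 rpm, 10 min each at room temperature. PRP was stirred at 900 rpm at 37 °C, with compound or 0.5% DMSO vehicle added 5 min before arachidonic acid (200 µM in methods; 100 µM elsewhere). Read-out was percent of AA aggregation.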

Assay [2] has as its system Mus musculus. Briefly: Antinociceptive activity in po treated Albino mouse assessed as inhibition of acetic acid-induced abdominal constriction treated 1 hr before acetic acid challenge. The note with it: Abdomen. It is filed as functional. The gist of the method:
as §1

Assay [3] relates to Mus musculus. Briefly: Antinociceptive activity in Albino swiss mouse assessed as inhibition of formalin induced pain at 100 umol/kg, ip treated 1 hr before formalin challenge. Type of assay: functional, organism-based. The gist of the method: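 Albino Swiss mice of both sexes (18–25 g), fasted 8 h, dosed ip in 5% arabic gum. 60 min later, 20 µL of 2.5% formalin subplantar in one hind paw. Time spent licking or biting the paw scored at 0–5 min (neurogenic phase) and 15–30 min (inflammatory phase). Mean ± SEM, n=6–12; two-way ANOVA, Bonferroni.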

Assay [4] has as its system Mus musculus. The experiment in a line: Analgesic activity in Swiss mouse assessed as response to thermal stimulation at 100 umol/kg, ip by Hot-plate test. It is filed as functional, organism-based. The gist of the method: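 Swiss mice of both sexes, fasted 8 h, water ad libitum; dosed ip in 1% tween in saline. Placed on plate at 55 ± 0.1 °C; paw licking or withdrawal timed. Two control readings 30 min apart set baseline latency; cut-off three times control mean. Latency recorded every 30 min after dosing for 150 min. Mean ± SEM, n=7.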
Background: Thermal pain tests record how soon the animal reacts.

The subject of assay [5] is Rattus norvegicus. Briefly: Analgesic activity in carrageenan-induced Wistar rat hyperalgesia model assessed as reduction in latency time at 100 umol/kg, ip treated 60 mins before carrageen challenge. Type of assay: functional. More on the design: scale not given: the % may be the effect or the level left. The gist of the method:
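Wistar rats, dosed ip in 1% tween 80 in saline. Carrageenan 1 mg/paw intraplantar in left paw, saline in right, 100 µL each. Left-paw withdrawal latency on 51 ± 0.1 °C plate at 0, 30, 60, 120, 180, 240 min; cut-off 20 s. Hyperalgesia taken as latency at time 0 minus later latency. Mean ± SEM, n=8–10; one-way ANOVA, Dunnett.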

The test system of assay [6] is Rattus norvegicus. The experiment in a line: Antiinflammatory activity in Albino rat assessed as inhibition of carrageenan-induced paw edema at 10 umol/kg, ip. It is filed as functional. In outline:
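Albino rats of both sexes (150–200 g), dosed as a suspension in 1% tween 80 in saline. 1 h later, 1% carrageenan (0.1 mg/paw) into one hind paw subplantar, saline into the other. Paw volumes by plethysmometer at 3 h; edema is the difference between the paws. Expressed as % inhibition versus vehicle controls.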
(In general: The carrageenan paw model is a standard test of acute inflammation.)

Assay [7] deals with Rattus norvegicus. The experiment in a line: Antiinflammatory activity in Albino rat assessed as inhibition of carrageenan-induced paw edema at 100 umol/kg, ip. More on the design: scale not given: the % may be the effect or the level left.

Molecules are shown by their SMILES. Calls of active or inactive are those of the source.

In general, inhibition in vivo refers to the relative decrease from the control value, in per cent. Consider `Cc1nc2cc3c(cc2c(=O)n1/N=C/c1cccnc1)OCO3`, for which the inhibition in vivo at 100 µmol/kg with Mus musculus [1] was 35.2%. Besides, the inhibition entry in the assay filed under Oryctolagus cuniculus is “inactive”.
Broadly, the ED50 is the midpoint of the dose-response relation. Consider `Cc1c(N(C)CS(=O)(=O)[O-])c(=O)n(-c2ccccc2)n1C.[Na+]` [DIPYRONE SODIUM], for which the inhibition in vivo at 100 µmol/kg in the assay on Mus musculus [1] is 36%. Besides, the ED50 with Mus musculus [2] was 144 µmol/kg.
Consider `Cc1nc2cc3c(cc2c(=O)n1/N=C/c1cccs1)OCO3`, for which the inhibition in vivo at 100 µmol/kg in the assay with Mus musculus [1] worked out at 10.7%. Further, the inhibition entry in the assay filed under Oryctolagus cuniculus is “inactive”.
The like results for `Cc1nc2cc3c(cc2c(=O)n1/N=C/c1ccco1)OCO3` were, in that order, 16.9% and “inactive”.
Consider `Cc1nc2cc3c(cc2c(=O)n1/N=C/c1ccsc1)OCO3`, for which, in the assay with Mus musculus [1], the inhibition in vivo at 100 µmol/kg turned out to be 34.7%. For the same molecule, the inhibition entry in the assay listed under Oryctolagus cuniculus was “inactive”.
Consider `Cc1nc2cc3c(cc2c(=O)n1/N=C/c1ccc(N(C)C)cc1)OCO3`, for which the inhibition in vivo at 100 µmol/kg with Mus musculus [1] stood at 43%. In addition, the ED50 in the assay with Mus musculus [2] was determined as 5.4 µmol/kg. The inhibition result with Mus musculus [3] was “Active”. For the same molecule, in the assay with Mus musculus [4], the outcome was inactive. In the assay on Rattus norvegicus [5], the Activity turned out to be 50%. Moreover, the inhibition result in the assay on Rattus norvegicus [6] and in the assay filed under Oryctolagus cuniculus was “inactive” each time.
For `COc1ccc2c(c1)c(CC(=O)O)c(C)n2C(=O)c1ccc(Cl)cc1` [INDOMETHACIN], in the assay with Rattus norvegicus [7], the Activity was 61%.
Consider `Cc1nc2cc3c(cc2c(=O)n1/N=C/c1ccccn1)OCO3`, for which the inhibition in vivo at 100 µmol/kg with Mus musculus [1] was 18.5%. Moreover, the inhibition result in the assay listed under Oryctolagus cuniculus is “inactive”.
Turning to `Cc1nc2cc3c(cc2c(=O)n1/N=C/c1ccccc1)OCO3`, in the assay on Mus musculus [1], the inhibition in vivo at 100 µmol/kg turned out to be 17.6%. For the same molecule, in the assay listed under Oryctolagus cuniculus, the inhibition entry is “inactive”.
On to `Cc1nc2cc3c(cc2c(=O)n1/N=C/c1ccncc1)OCO3`, for which the inhibition in vivo at 100 µmol/kg with Mus musculus [1] was 38.5%. The inhibition result in the assay listed under Oryctolagus cuniculus was “inactive”.
On to `Cc1nc2cc3c(cc2c(=O)n1/N=C/c1ccc(C(C)C)cc1)OCO3`, for which the inhibition in vivo at 100 µmol/kg in the assay on Mus musculus [1] amounted to 32.9%. The inhibition result in the assay filed under Oryctolagus cuniculus was “inactive”.
As for `C/C(=N\n1c(C)nc2cc3c(cc2c1=O)OCO3)c1cccs1`, the inhibition in vivo at 100 µmol/kg in the assay with Mus musculus [1] was determined as 45.3%. Besides, the 50% effective dose (ED50) with Mus musculus [2] (read-out: ED50) is 3.5 mg/kg. The inhibition entry with Mus musculus [3] was “Active”. In addition, the result in the assay on Mus musculus [4] was inactive. Moreover, in the assay with Rattus norvegicus [5], the Activity is listed as 50%. The inhibition result in the assay with Rattus norvegicus [6] and in the assay filed under Oryctolagus cuniculus was “inactive” throughout.

For the origin of these results see ChEMBL document CHEMBL1152567, “Synthesis and analgesic profile of conformationally constrained N-acylhydrazone analogues: discovery of novel N-arylideneamino quinazolin-4(3H)-one compounds derived from natural safrole” (2009).
